For assay [1], the target named is T1, mTORC1 (Homo sapiens) (UniProt P42345+Q8N122+Q9BVC4). As to the kind of experiment: Inhibition of mTORC1 signalling in human MDA-MB-231 cells assessed as induction of AKT phosphorylation at S473 residue at 100 nM measured within 18 hrs by immunoblot analysis relative to control. The class given is cell-based. The procedure, abridged:
(§1)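 Cells were exposed to 100 nM compound or DMSO for 2, 6 or 18 h, then scraped and lysed with PMSF, Na3VO4 and protease inhibitors. Lysate (10 μg protein) ran on 10% Bis-Tris SDS-PAGE and went to PVDF. Blots were probed 1:1000 for phospho and total AKT (S473), S6K (T389), RPS6 (S235/236) and 4E-BP1 (T37/46), plus GAPDH. IRDye secondaries; infrared imaging; two independent experiments.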

The target in assay [2] is T1, mTORC1 (Homo sapiens). Description: Inhibition of mTORC1 signalling in human MDA-MB-231 cells assessed as reduction in ribosomal protein S6 kinase phosphorylation at T389 residue at 100 nM measured after 2 to 18 hrs by immunoblot analysis relative to control. The class given is cell-based. The procedure, abridged:
as §1
A general note: In western blotting, separated proteins are transferred to a membrane and probed.

Assay [3] deals with MDA-MB-453. As to the kind of experiment: Antiproliferative activity against human MDA-MB-453 cells at 1 to 100 nM incubated for 48 hrs by sulforhodamine B assay. The class given is functional, cell-based. The procedure, abridged: (§2)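 IMEM with 5% FBS and 0.3% gentamicin; cells used within 4 months of thaw. After seeding at set densities and adhering, cells got compound or DMSO vehicle for 48 h, then were fixed and SRB-stained, with A560 read. GI50 (50% proliferation inhibition vs vehicle) came from non-linear regression of concentration-response curves; three independent experiments, each in triplicate.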
In general terms: Sulforhodamine B stains cellular protein and so reports cell mass.

Assay [4] has as its system SUM185PE. Description: Antiproliferative activity against human SUM185PE cells at 1 to 100 nM incubated for 48 hrs by sulforhodamine B assay. The class given is functional, cell-based. Put shortly:
as §2

For assay [5], the system named is HCC1937. As to the kind of experiment: Antiproliferative activity against human HCC1937 cells up to 100 nM incubated for 48 hrs by sulforhodamine B assay. The assay is classed as functional, cell-based. The procedure, abridged: (§3)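 Cells (RPMI-1640 with 5% FBS, 0.5% gentamicin; used within 4 months of thaw) were seeded at set densities, allowed to adhere, then treated 48 h with compound or DMSO vehicle. Cells were fixed and SRB-stained, with absorbance read at 560 nm. GI50 vs vehicle was taken by non-linear regression; three independent experiments, each in triplicate.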

Assay [6] deals with HCC1806. As to the kind of experiment: Antiproliferative activity against human HCC1806 cells up to 100 nM incubated for 48 hrs by sulforhodamine B assay. The class given is functional, cell-based. Put shortly:
as §3

For assay [7], the system named is BT-549. As to the kind of experiment: Antiproliferative activity against human BT549 cells up to 100 nM incubated for 48 hrs by sulforhodamine B assay. The class given is functional, cell-based. The procedure, abridged: as §3
Assay [8] concerns MDA-MB-231. Description: Antiproliferative activity against human MDA-MB-231 cells up to 100 nM incubated for 48 hrs by sulforhodamine B assay. The assay is classed as functional, cell-based. Put shortly:
as §2

The subject of assay [9] is HCC1937. Description: Antiproliferative activity against human HCC1937 cells at >1 uM incubated for 48 hrs by sulforhodamine B assay. The class given is functional, cell-based. The procedure, abridged:
as §3

In assay [10] the test system is MDA-MB-453. As to the kind of experiment: Antiproliferative activity against human MDA-MB-453 cells at > 1 uM incubated for 48 hrs by sulforhodamine B assay. The class given is functional, cell-based. Put shortly: as §2
The subject of assay [11] is HCC1806. Description: Antiproliferative activity against human HCC1806 cells at >1 uM incubated for 48 hrs by sulforhodamine B assay. The assay is classed as functional, cell-based. Put shortly:
as §3

For assay [12], the system named is MDA-MB-231. As to the kind of experiment: Antiproliferative activity against human MDA-MB-231 cells at > 1 uM incubated for 48 hrs by sulforhodamine B assay. The assay is classed as functional, cell-based. The procedure, abridged: as §2
Assay [13] relates to BT-549. As to the kind of experiment: Antiproliferative activity against human BT549 cells at >1 uM incubated for 48 hrs by sulforhodamine B assay. The class given is functional, cell-based. The procedure, abridged: as §3
For assay [14], the target named is T1, mTORC1 (Homo sapiens). Description: Inhibition of mTORC1 signalling in human MDA-MB-453 cells assessed as reduction in ribosomal protein S6 kinase phosphorylation at T389 residue at 100 nM measured within 2 hrs by immunoblot analysis relative to control. The class given is cell-based. Put shortly: as §1
Assay [15] concerns the target T1, mTORC1 (Homo sapiens). Description: Inhibition of mTORC1 signalling in human MDA-MB-453 cells assessed as reduction in RPS6 phosphorylation at S235/236 residue at 100 nM measured at 2 hrs by immunoblot analysis. The assay is classed as cell-based. Put shortly:
as §1

The target of assay [16] is T1, mTORC1 (Homo sapiens). Description: Inhibition of mTORC1 signalling in human MDA-MB-453 cells assessed as reduction in RPS6 phosphorylation at S235/236 residue at 100 nM measured at 6 hrs by immunoblot analysis relative to control. The class given is cell-based. The procedure, abridged: as §1
Assay [17] concerns the target T1, mTORC1 (Homo sapiens). Description: Inhibition of mTORC1 signalling in human MDA-MB-453 cells assessed as induction of AKT phosphorylation at S473 residue at 100 nM measured within 18 hrs by immunoblot analysis relative to control. The class given is cell-based. Put shortly: as §1
For assay [18], the target named is T1, mTORC1 (Homo sapiens). Description: Inhibition of mTORC1 signalling in human MDA-MB-231 cells assessed as reduction in RPS6 phosphorylation at S235/236 residue at 100 nM measured after 2 to 18 hrs by immunoblot analysis relative to control. The assay is classed as cell-based. Put shortly:
as §1

The target of assay [19] is T1, mTORC1 (Homo sapiens). Description: Inhibition of mTORC1 signalling in human MDA-MB-453 cells assessed as reduction in 4E-BP1 phosphorylation at T37/46 residue at 100 nM measured after 2 hrs by immunoblot analysis. The class given is cell-based. The procedure, abridged:
as §1

Assay [20] deals with T1, mTORC1 (Homo sapiens). As to the kind of experiment: Inhibition of mTORC1 signalling in human MDA-MB-231 cells assessed as reduction in 4E-BP1 phosphorylation at T37/46 residue at 100 nM measured after 2 hrs by immunoblot analysis. The class given is cell-based. Put shortly:
as §1

For assay [21], the system named is MDA-MB-453. As to the kind of experiment: Antiproliferative activity against human MDA-MB-453 cells at 0.01 to 100 nM incubated for 48 hrs by sulforhodamine B assay. The assay is classed as functional, cell-based. Put shortly: as §2
Assay [22] relates to SUM185PE. As to the kind of experiment: Antiproliferative activity against human SUM185PE cells at 0.01 to 100 nM incubated for 48 hrs by sulforhodamine B assay. The assay is classed as functional, cell-based. Put shortly: as §2
The subject of assay [23] is MDA-MB-453. Description: Antiproliferative activity against human MDA-MB-453 cells incubated for 48 hrs by sulforhodamine B assay. The note with it: MDA-MB-453, 48 h. The assay is classed as functional. Put shortly: as §2
The test system of assay [24] is SUM185PE. As to the kind of experiment: Antiproliferative activity against human SUM185PE cells incubated for 48 hrs by sulforhodamine B assay. The assay is classed as functional. Put shortly: as §2
Assay [25] deals with MDA-MB-231. Description: Antiproliferative activity against human MDA-MB-231 cells incubated for 48 hrs by sulforhodamine B assay. The note with it: MDA-MB-231, 48 h. The assay is classed as functional. The procedure, abridged:
as §2

Assay [26] deals with T1, mTORC1 (Homo sapiens). The note with it: MDA-MB-231, 10 nM.
For assay [27], the target named is T1, mTORC1 (Homo sapiens). The note with it: MDA-MB-453, 10 nM.

The results in this text go back to ChEMBL document CHEMBL4622886, “Leucinostatins from Ophiocordyceps spp. and Purpureocillium spp. Demonstrate Selective Antiproliferative Effects in Cells Representing the Luminal Androgen Receptor Subtype of Triple Negative Breast Cancer” (2020).

Activity calls are given as the source filed them. The rule behind the calls is not given here. Numbered stars: 1 amine (or outer) side, 2 acyl side, 3 side chain; on linkers, the order of the positions; unused ones are H or OH. Square brackets hold non-standard residues; d marks the D form. Peptide text beside a SMILES is read from it. * marks the point of attachment. X1 = CCC(=O)C[C@@H](O)C[C@@H](C)C[C@H](N[*:1])C(=O)[*:2]; X2 = CCC(=O)/C=C/C[C@@H](C)C[C@H](N[*:1])C(=O)[*:2]; Hexenoyl(2E,4S-Me) = CC[C@H](C)/C=C/C(=O)*; Leu(3R-OH) = CC(C)[C@@H](O)[C@H](N)C(=O)O; NH((S)CH(Me)CH2NMe2) = C[C@@H](CN(C)C)N*; Pro(4S-Me) = C[C@@H]1CN[C@H](C(=O)O)C1; NH((S)CH(CH3)CH2NHMe) = CNC[C@H](C)N*; Aib = CC(C)(N)C(=O)O; βAla = NCCC(=O)O

T1 sequence (Q8N122 whole entry, looked up, other chains not shown): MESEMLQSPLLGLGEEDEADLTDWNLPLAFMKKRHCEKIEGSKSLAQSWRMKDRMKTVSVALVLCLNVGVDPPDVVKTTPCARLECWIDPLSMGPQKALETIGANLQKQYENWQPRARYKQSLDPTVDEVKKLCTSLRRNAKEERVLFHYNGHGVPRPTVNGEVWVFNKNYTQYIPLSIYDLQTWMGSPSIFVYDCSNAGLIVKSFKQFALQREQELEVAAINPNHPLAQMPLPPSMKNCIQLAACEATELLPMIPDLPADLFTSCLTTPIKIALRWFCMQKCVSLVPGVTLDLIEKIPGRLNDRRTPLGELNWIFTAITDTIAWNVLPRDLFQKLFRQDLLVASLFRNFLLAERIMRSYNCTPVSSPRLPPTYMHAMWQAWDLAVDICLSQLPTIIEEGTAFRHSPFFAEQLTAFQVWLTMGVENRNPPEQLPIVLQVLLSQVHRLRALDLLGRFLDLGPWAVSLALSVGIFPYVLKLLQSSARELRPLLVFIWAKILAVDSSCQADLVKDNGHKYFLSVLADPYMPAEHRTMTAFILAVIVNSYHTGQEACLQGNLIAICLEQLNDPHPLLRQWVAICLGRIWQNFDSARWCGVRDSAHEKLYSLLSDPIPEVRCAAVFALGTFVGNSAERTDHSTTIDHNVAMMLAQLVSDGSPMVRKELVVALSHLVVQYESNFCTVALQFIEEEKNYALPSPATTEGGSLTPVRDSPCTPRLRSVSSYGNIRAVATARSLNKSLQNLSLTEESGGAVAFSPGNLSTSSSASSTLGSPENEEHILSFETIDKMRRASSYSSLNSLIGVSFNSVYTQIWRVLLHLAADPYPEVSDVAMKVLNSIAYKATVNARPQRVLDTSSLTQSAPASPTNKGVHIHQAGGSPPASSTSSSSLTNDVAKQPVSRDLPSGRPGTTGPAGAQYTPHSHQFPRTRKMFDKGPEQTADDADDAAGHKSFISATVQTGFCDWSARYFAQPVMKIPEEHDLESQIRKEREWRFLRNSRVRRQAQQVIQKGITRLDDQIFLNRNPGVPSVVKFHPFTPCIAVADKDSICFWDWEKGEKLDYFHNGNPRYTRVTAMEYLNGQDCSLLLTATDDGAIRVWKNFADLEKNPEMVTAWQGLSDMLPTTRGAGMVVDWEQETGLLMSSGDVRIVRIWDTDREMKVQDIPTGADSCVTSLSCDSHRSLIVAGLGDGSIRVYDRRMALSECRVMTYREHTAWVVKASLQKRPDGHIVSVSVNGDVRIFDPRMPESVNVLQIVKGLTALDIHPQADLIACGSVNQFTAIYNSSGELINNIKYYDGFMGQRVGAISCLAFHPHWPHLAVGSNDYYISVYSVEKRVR
T1 sequence (Q9BVC4 whole entry, looked up, other chains not shown): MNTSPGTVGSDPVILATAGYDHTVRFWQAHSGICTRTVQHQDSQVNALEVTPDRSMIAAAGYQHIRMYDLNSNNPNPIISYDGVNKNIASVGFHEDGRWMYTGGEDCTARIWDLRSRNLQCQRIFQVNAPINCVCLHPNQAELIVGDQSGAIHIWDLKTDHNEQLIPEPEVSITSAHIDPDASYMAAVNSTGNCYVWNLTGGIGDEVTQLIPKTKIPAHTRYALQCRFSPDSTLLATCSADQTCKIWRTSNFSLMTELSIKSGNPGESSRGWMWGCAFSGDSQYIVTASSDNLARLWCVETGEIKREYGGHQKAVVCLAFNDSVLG

As a reminder, the inhibition is how much of the control response was suppressed. As for `CCC(=O)C[C@@H](O)C[C@@H](C)C[C@H](NC(=O)[C@@H]1C[C@H](C)CN1C(=O)/C=C/[C@@H](C)CC)C(=O)N[C@H](C(=O)NC(C)(C)C(=O)N[C@@H](CC(C)C)C(=O)N[C@@H](CC(C)C)C(=O)NC(C)(C)C(=O)NC(C)(C)C(=O)NCCC(=O)N[C@@H](C)CNC)[C@H](O)C(C)C` ({Hexenoyl(2E,4S-Me)}-[Pro(4S-Me)][X1][Leu(3R-OH)][Aib]LL[Aib][Aib][βAla]-{NH((S)CH(CH3)CH2NHMe)}), the inhibition entry in [1], in [2], in [18] and in assay [20] was “inactive” each time. The outcome in assay [3], in assay [4], in [9], in [10], in assay [11] and in assay [12] was Active. The outcome in assay [13] was Active. For the same compound, the outcome in assay [5], in assay [6], in assay [7] and in assay [8] was inactive. For the same compound, the inhibition in assay [14] and in [16] was 100% in each case. Also, the inhibition result in assay [15], in [17], in assay [19], in assay [21] and in assay [22] was “Active” each time.
As usually defined, the GI50 is the concentration that inhibits growth by half. The low end stands for more potent growth inhibition, the high end for less potent growth inhibition. In the case of `CCC(=O)/C=C/C[C@@H](C)C[C@H](NC(=O)[C@@H]1C[C@H](C)CN1C(=O)/C=C/[C@@H](C)CC)C(=O)N[C@H](C(=O)NC(C)(C)C(=O)N[C@@H](CC(C)C)C(=O)N[C@@H](CC(C)C)C(=O)NC(C)(C)C(=O)NC(C)(C)C(=O)NCCC(=O)N[C@@H](C)CN(C)C)[C@H](O)C(C)C` ({Hexenoyl(2E,4S-Me)}-[Pro(4S-Me)][X2][Leu(3R-OH)][Aib]LL[Aib][Aib][βAla]-{NH((S)CH(Me)CH2NMe2)}), the result in assay [3], in [4], in assay [9], in assay [10], in assay [11] and in assay [12] was Active. For the same compound, in [13], the outcome was Active. The result in [5], in assay [6], in assay [7] and in [8] was inactive. Besides, the values for the GI50 in [23], in [24] and in assay [25] were 7.9 nM, 4.4 nM and > 100 nM, respectively.
With `CO[C@H]1C[C@@H]2CC[C@@H](C)[C@@](O)(O2)C(=O)C(=O)N2CCCC[C@H]2C(=O)O[C@H]([C@H](C)C[C@@H]2CC[C@@H](O)[C@H](OC)C2)CC(=O)[C@H](C)/C=C(\C)[C@@H](O)[C@@H](OC)C(=O)[C@H](C)C[C@H](C)/C=C/C=C/C=C/1C` [SIROLIMUS], the GI50 in [23] is 0.05 nM; in assay [24], 0.04 nM; in assay [25], > 100 nM. Moreover, the inhibition entry in assay [26] and in assay [27] was “Active” in each case.
